Laboratory results reported in ChEMBL document CHEMBL1152188, “Alpha-S-GalCer: synthesis and evaluation for iNKT cell stimulation” (Bioorg Med Chem Lett, 2008).
The source made the active and inactive calls.

Key:
[1] = system: iNKT; test: Induction of cell proliferation in C57BL/6 mouse iNKT cells at 100 ng/mL after 24 hrs by CFSE dilution; assay type: functional, cell-based
Outline: (§1)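 Splenocytes isolated from NOD or C57Bl/6 mice, labeled with CFSE and stimulated with the glycolipid in vitro. Proliferation read as CFSE dilution at 24 and 48 h.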

[2] = system: iNKT; test: Induction of cell proliferation in C57BL/6 mouse iNKT cells at 200 ng/mL after 24 hrs by CFSE dilution; assay type: functional, cell-based; outline: as §1
[3] = system: iNKT; test: Induction of cytokine expression in NOD mouse iNKT cells at 200 ng/mL after 48 hrs by intracellular staining for IFN-gamma; assay type: functional, cell-based
Outline: (§2)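 Splenocytes from NOD or C57Bl/6 mice, CFSE-labeled and stimulated in vitro with the glycolipid. Cytokine induction measured by intracellular IFNγ staining at 24 and 48 h.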

[4] = system: Mus musculus; test: Activation of iNKT cells in C57BL/6 mouse assessed as intracellular cytokine expression at 5 or 10 ug, ip by FACS analysis; assay type: functional, organism-based
Outline: (§3)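 Lipid given intraperitoneally to NOD or C57Bl/6 mice in PBS with […] Tween-20 (200 μg/mL). iNKT cell frequency and intracellular cytokine expression read by flow cytometry (FACS).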

[5] = system: Mus musculus; test: Activation of iNKT cells in NOD mouse assessed as intracellular cytokine expression at 5 or 10 ug, ip by FACS analysis; assay type: functional, organism-based; outline: as §3
[6] = system: iNKT; test: Induction of cytokine expression in NOD mouse iNKT cells at 100 ng/mL after 48 hrs by intracellular staining for IFN-gamma; assay type: functional, cell-based; outline: as §2
[7] = system: iNKT; test: Induction of cell proliferation in NOD mouse iNKT cells at 200 ng/mL after 48 hrs by CFSE dilution; assay type: functional, cell-based; outline: as §1
[8] = system: iNKT; test: Induction of cell proliferation in C57BL/6 mouse iNKT cells at 100 ng/mL after 48 hrs by CFSE dilution; assay type: functional, cell-based; outline: as §1
[9] = system: iNKT; test: Induction of cell proliferation in NOD mouse iNKT cells at 200 ng/mL after 24 hrs by CFSE dilution; assay type: functional, cell-based; outline: as §1
[10] = system: iNKT; test: Induction of cell proliferation in C57BL/6 mouse iNKT cells at 200 ng/mL after 48 hrs by CFSE dilution; assay type: functional, cell-based; outline: as §1
[11] = system: iNKT; test: Induction of cytokine expression in NOD mouse iNKT cells at 100 ng/mL after 24 hrs by intracellular staining for IFN-gamma; assay type: functional, cell-based; outline: as §2
[12] = system: iNKT; test: Induction of cell proliferation in NOD mouse iNKT cells at 100 ng/mL after 48 hrs by CFSE dilution; assay type: functional, cell-based; outline: as §1
[13] = system: iNKT; test: Induction of cytokine expression in C57BL/6 mouse iNKT cells at 100 ng/mL after 24 hrs by intracellular staining for IFN-gamma; assay type: functional, cell-based; outline: as §2
[14] = system: iNKT; test: Induction of cytokine expression in C57BL/6 mouse iNKT cells at 100 ng/mL after 48 hrs by intracellular staining for IFN-gamma; assay type: functional, cell-based; outline: as §2
[15] = system: Mus musculus; test: Activation of iNKT cells in C57BL/6 mouse assessed as cell frequency at 5 or 10 ug, ip by FACS analysis; assay type: functional, organism-based; outline: as §3
[16] = system: iNKT; test: Induction of cell proliferation in NOD mouse iNKT cells at 100 ng/mL after 24 hrs by CFSE dilution; assay type: functional, cell-based; outline: as §1
[17] = system: iNKT; test: Induction of cytokine expression in C57BL/6 mouse iNKT cells at 200 ng/mL after 48 hrs by intracellular staining for IFN-gamma; assay type: functional, cell-based; outline: as §2
[18] = system: iNKT; test: Induction of cytokine expression in C57BL/6 mouse iNKT cells at 200 ng/mL after 24 hrs by intracellular staining for IFN-gamma; assay type: functional, cell-based; outline: as §2
[19] = system: Mus musculus; test: Activation of iNKT cells in NOD mouse assessed as cell frequency at 5 or 10 ug, ip by FACS analysis; assay type: functional, organism-based; outline: as §3
[20] = system: iNKT; test: Induction of cytokine expression in NOD mouse iNKT cells at 200 ng/mL after 24 hrs by intracellular staining for IFN-gamma; assay type: functional, cell-based; outline: as §2

Measured: Activity

CCCCCCCCCCCCCCCCCCCCCCCCCC(=O)N[C@@H](CS[C@H]1O[C@H](CO)[C@H](O)[C@H](O)[C@H]1O)[C@H](O)[C@H](O)CCCCCCCCCCCCCC
inactive: all assays above
